Results as given in paper PMC5392356 (Nature chemical biology, 2017).

How the values were obtained:
[1] = target: VCB and Brd4^BD2 (Homo sapiens, UniProt O60885+P40337); experiment: ITC, VCB titrated into PROTAC:BD complex; format: binding
[2] = target: T1, Brd4 (Homo sapiens, UniProt O60885); experiment: BET protein degradation in HeLa cells, Western blot; format: cell-based; conditions: 24 h, 1–3 μM
How it was run: (§1)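 HeLa cells were kept in DMEM with 10% FBS, […], penicillin/streptomycin at 37 °C, 5% CO2. They were seeded in six-well plates and treated the next day. They were PBS-washed and lysed on ice in RIPA with protease inhibitors, Benzonase and 0.5 mM MgCl2, then sonicated and centrifuged. Protein was quantified by BCA. Immunoblots used Brd2, Brd3, Brd4 and β-actin antibodies with IRDye 800CW secondaries; band intensities were quantified on an Odyssey imager.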

[3] = target: T2, Brd2 (Homo sapiens, UniProt P25440); experiment: as above; format: cell-based; conditions: 24 h
How it was run: as §1

[4] = target: T3, Brd3 (Homo sapiens, UniProt Q15059); experiment: as above; format: cell-based; conditions: 24 h
How it was run: as §1

[5] = target: T1, Brd4; experiment: Isobaric tagging; format: cell-based; conditions: HeLa cells, AT1 1 µM, 24 h; 5,674 proteins quantified
[6] = target: T2, Brd2; experiment: Isobaric tagging; format: cell-based; conditions: HeLa cells, 24 h, proteomics
[7] = target: T3, Brd3; experiment: Isobaric tagging; format: cell-based; conditions: HeLa cells, 24 h, proteomics
[8] = ITC 25 °C, VCB into PROTAC:Brd4^BD2 vs VCB into PROTAC

Sequence of VCB and Brd4^BD2 (P40337 54-213, other chains not shown): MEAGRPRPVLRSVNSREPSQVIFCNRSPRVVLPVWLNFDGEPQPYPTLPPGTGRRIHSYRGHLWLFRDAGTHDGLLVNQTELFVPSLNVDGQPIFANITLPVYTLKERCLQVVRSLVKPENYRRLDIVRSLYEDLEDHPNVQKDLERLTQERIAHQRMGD
Sequence of VCB and Brd4^BD2 (Q15370 1-104, other chains not shown, further chain): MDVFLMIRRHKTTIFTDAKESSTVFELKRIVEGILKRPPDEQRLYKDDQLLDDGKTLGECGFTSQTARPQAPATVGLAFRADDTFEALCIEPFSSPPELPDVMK
Sequence of VCB and Brd4^BD2 (Q15369 17-112, other chains not shown, further chain): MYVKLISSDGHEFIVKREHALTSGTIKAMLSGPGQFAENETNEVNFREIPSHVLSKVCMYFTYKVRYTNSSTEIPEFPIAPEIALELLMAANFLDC
T3 sequence (Q15059 whole entry): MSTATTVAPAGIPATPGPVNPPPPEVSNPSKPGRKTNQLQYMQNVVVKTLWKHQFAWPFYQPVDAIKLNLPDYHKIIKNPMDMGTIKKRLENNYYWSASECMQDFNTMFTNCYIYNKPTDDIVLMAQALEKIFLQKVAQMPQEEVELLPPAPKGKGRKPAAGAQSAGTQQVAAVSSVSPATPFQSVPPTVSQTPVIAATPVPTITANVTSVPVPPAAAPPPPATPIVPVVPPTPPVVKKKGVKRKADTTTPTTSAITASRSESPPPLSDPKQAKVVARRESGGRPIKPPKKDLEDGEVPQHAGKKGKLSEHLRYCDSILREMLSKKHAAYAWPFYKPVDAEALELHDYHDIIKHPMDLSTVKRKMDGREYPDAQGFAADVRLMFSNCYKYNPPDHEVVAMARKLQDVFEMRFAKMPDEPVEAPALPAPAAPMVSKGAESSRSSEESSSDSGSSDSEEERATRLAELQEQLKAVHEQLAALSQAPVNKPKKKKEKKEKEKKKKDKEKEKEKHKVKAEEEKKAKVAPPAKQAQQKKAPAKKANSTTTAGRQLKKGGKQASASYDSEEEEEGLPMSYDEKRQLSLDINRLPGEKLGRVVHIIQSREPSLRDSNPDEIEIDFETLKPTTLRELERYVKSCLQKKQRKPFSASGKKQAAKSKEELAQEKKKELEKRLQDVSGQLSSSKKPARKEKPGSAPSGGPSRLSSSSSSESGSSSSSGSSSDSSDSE
T2 sequence (P25440 whole entry): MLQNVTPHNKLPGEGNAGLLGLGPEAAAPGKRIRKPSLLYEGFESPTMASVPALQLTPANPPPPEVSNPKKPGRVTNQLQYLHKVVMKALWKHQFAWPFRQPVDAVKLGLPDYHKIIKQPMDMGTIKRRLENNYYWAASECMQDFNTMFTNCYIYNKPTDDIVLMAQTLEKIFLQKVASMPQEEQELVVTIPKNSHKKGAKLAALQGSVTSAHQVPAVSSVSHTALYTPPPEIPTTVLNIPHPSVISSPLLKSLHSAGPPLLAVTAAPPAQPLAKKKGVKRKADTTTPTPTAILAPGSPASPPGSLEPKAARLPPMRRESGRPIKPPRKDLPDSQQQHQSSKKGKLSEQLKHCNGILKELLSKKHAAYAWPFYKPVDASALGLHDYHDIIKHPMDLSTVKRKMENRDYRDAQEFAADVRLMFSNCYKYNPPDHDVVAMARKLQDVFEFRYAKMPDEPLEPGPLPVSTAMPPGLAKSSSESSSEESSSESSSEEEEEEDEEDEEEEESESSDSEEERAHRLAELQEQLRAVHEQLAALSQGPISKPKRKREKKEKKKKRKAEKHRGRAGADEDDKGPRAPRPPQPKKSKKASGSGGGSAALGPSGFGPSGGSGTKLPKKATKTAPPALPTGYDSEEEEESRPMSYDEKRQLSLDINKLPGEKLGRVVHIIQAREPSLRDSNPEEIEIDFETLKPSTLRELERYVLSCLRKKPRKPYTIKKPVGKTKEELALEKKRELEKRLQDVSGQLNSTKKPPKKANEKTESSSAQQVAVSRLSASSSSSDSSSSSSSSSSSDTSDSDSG

ΔpKd (pKd ternary − pKd binary) [1, 8]: 0.84 ± 0.07
α (cooperativity, Kd binary/Kd ternary) [1, 8]: 7
ΔG (binary + ternary), stability of ternary complex ([1]; ITC, Brd4^BD2): -20.2 ± 0.2 kcal/mol
Brd4 protein level by immunoblot [2]: depletion of Brd4
activity against Brd2 (protein level by immunoblot) [3]: negligible activity
activity against Brd3 (protein level by immunoblot) [4]: negligible activity
Brd4 protein level after treatment (depleted to) [5]: ~ 40%
effect on protein level of Brd2 [6]: no effect on protein levels
effect on protein level of Brd3 [7]: no effect on protein levels
Structure (SMILES): CC(=O)N[C@H](C(=O)N1C[C@H](O)C[C@H]1C(=O)NCc1ccc(-c2scnc2C)cc1)C(C)(C)SCCCCCCNC(=O)C[C@@H]1N=C(c2ccc(Cl)cc2)c2c(sc(C)c2C)-n2c(C)nnc21 [AT1, (2S,4R)-1-((R)-2-acetamido-3-((6-(2-((S)-4-(4-chlorophenyl)-2,3,9-trimethyl-6H-thieno[3,2-f][1,2,4]triazolo[4,3-a][1,4]diazepin-6-yl)acetamido)hexyl)thio)-3-methylbutanoyl)-4-hydroxy-N-(4-(4-methylthiazol-5-yl)benzyl)pyrrolidine-2-carboxamide]
